From article PMC2832854 (NeuroImage, 2009)
Several values for one entry are separate records, joined by “and”; a condition that tells them apart may be missing. Equal values may be shown once. Read-outs that look alike come from different tables or passages of the source.

Assays:
TSPO [1] = type: binding, human; settings: for Specific Binding: single radioligand concentration normalized to 0.5 nM, displacer PBR28; for Ki: read-out: KI of PBR28, displacement of [3H]PK 11195, mean ± SD
ABCB1 (P-glycoprotein) = ABCB1 (P-glycoprotein) (Homo sapiens, UniProt P08183); type: cell-based; settings: 5 nM radioligand
ABCC1 = ABCC1 (Homo sapiens, UniProt P33527); assay: Substrate specificity: radioligand accumulation in MCF-7 / MCF-7/VP16 cells; type: cell-based; settings: 5 nM radioligand
ABCG2 = biological target: T1, ABCG2 (Homo sapiens, UniProt Q9UNQ0); assay: Substrate specificity: radioligand accumulation in H460 / H460/MX20 cells; type: cell-based; settings: 5 nM radioligand
T1 sequence (Q9UNQ0 1-655): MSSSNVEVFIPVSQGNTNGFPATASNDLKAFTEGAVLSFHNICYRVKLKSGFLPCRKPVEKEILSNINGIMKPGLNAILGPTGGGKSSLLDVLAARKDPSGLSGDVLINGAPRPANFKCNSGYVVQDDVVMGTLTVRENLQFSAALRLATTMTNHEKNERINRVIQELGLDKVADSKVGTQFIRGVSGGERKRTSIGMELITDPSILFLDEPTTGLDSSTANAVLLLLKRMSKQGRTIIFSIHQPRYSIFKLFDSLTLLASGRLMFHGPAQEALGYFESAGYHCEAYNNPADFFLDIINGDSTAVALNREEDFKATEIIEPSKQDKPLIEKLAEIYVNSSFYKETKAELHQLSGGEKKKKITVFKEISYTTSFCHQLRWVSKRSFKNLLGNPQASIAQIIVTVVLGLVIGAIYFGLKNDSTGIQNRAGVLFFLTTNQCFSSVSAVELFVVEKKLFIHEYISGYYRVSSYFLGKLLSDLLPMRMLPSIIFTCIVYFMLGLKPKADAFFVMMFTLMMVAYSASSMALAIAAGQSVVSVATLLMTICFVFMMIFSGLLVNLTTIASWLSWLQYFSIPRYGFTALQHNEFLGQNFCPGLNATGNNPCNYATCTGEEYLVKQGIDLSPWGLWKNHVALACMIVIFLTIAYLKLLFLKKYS

TSPO [2] = settings: read-out: KI to monkey brain, ref Briard et al., 2008; cited from earlier work
[3] = test system: 18 kDa translocator protein (TSPO); assay: Human whole-body PET imaging, organ uptake in binders and non-binders; type: in vivo; settings: for Organ uptake (area under time-activity curve): 5 to 20 min
TSPO [4] = settings: 0 to 120 min, ref Imaizumi et al., 2008, cited from earlier work
TSPO [5] = settings: cited from earlier work
TSPO [6] = type: in vivo, rhesus monkeys (Macaca mulatta); settings: for Decrease of area under the curve by pre-blockade: 0 to 120 min, nonradioactive PBR28; for Time at which uptake declined to 50% of peak: after pre-blockade
Procedure, shortened: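 Two male rhesus monkeys (13.2 ± 2.1 kg) each had two scans. The baseline scan followed i.v. 11C-labelled TSPO radioligand (276 ± 8 MBq, posterior tibial vein). The second followed unlabelled TSPO ligand 5 mg/kg i.v. given 30 min before radioligand (277 ± 21 MBq). 2D dynamic whole-body PET covered 4 segments, head to upper thigh, in 22 frames (75 s–15 min) over 120 min. Organ SUV curves were integrated over 5–20 and 0–120 min.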

TSPO [7] = type: in vivo, rhesus monkeys
[8] = saturation curve, homologous displacement, binders

Sequence of ABCB1 (P-glycoprotein) (P08183 whole entry): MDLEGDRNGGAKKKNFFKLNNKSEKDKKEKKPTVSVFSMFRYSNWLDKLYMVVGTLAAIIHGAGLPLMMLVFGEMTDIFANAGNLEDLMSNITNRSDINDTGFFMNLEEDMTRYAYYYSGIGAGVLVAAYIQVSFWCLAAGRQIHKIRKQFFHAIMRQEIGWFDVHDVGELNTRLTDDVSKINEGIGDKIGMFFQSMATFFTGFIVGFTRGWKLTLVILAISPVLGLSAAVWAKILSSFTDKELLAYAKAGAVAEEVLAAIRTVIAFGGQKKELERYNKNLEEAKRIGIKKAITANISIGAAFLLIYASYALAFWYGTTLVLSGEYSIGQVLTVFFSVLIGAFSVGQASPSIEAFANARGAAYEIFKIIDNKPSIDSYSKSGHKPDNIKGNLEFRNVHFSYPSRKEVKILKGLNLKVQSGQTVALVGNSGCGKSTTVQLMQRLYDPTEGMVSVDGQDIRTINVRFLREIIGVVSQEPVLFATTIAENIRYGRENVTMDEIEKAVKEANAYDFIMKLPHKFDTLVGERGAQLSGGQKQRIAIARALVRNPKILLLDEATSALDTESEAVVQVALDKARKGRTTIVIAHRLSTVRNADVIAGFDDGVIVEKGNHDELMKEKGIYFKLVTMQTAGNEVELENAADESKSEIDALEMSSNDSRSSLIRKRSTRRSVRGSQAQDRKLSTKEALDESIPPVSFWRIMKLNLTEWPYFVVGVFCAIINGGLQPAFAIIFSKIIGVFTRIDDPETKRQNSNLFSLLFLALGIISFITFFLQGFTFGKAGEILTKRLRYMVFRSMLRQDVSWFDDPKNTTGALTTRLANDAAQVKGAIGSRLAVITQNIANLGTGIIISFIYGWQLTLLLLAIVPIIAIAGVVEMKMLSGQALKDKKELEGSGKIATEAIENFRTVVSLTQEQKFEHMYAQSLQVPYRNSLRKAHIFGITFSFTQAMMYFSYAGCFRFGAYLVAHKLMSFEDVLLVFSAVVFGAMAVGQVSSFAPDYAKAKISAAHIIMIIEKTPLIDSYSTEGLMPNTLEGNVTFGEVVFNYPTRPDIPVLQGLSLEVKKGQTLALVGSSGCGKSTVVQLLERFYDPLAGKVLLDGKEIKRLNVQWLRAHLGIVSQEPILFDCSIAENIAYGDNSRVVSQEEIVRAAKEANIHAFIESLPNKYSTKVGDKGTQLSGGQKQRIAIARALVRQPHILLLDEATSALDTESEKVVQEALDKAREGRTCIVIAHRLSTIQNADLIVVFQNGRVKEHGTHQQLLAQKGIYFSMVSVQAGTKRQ
Sequence of ABCC1 (P33527 whole entry): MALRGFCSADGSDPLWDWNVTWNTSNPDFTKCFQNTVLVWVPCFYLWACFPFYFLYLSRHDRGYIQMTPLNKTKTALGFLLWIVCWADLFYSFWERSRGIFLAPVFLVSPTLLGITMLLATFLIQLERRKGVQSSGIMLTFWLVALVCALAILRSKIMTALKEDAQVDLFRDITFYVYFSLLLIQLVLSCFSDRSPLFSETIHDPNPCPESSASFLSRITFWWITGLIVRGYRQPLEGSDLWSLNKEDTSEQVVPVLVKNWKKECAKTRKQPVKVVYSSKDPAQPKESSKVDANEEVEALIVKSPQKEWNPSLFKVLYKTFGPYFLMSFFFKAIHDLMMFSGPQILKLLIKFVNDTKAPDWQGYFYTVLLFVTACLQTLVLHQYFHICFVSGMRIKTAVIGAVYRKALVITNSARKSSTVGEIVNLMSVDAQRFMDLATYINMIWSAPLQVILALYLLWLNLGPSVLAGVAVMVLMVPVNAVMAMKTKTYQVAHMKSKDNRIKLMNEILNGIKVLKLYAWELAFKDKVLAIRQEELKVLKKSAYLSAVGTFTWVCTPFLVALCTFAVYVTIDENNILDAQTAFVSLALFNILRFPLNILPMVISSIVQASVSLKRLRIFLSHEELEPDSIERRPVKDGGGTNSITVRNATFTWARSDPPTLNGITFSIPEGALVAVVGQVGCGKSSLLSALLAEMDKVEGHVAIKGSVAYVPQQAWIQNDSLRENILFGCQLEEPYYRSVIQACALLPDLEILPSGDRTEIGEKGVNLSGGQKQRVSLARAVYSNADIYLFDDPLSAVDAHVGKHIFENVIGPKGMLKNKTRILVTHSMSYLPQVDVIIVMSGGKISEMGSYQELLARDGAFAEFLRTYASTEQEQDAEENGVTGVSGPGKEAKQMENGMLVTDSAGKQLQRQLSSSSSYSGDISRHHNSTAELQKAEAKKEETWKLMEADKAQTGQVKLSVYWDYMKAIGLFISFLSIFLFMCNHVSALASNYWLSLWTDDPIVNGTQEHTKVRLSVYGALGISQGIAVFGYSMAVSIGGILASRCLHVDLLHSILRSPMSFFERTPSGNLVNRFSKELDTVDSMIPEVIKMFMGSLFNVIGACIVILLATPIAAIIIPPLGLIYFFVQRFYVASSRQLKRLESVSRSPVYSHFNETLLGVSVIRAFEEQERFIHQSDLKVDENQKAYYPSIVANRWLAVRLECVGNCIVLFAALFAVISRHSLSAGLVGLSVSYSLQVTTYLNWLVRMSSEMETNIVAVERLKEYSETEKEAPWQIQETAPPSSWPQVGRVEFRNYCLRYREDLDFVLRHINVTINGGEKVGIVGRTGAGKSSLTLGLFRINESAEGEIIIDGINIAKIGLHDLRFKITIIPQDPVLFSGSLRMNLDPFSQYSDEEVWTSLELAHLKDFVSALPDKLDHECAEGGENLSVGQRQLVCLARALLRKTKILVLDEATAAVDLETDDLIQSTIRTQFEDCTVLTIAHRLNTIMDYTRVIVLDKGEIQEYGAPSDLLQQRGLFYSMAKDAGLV

CCC(C)N(C)C(=O)c1cc2ccccc2c(-c2ccccc2Cl)n1 (stereo not shown) [[^3H]PK 11195]
Bmax (TSPO [1]; [8]): 10.4 ± 7.1 pmol / mg protein | Bmax (TSPO [1]; saturation curve, homologous displacement, non-binders): 15.1 ± 12.0 pmol / mg protein | Specific Binding (TSPO [1]; binders): 1.3 ± 0.5 pmol / mg protein | Substrate for transporter (ABCB1 (P-glycoprotein)): neither [^3H]PK 11195 nor [^3H]PBR8 was a substrate | Substrate for transporter (ABCC1): neither [^3H]PK 11195 nor [^3H]PBR8 was a substrate | Substrate for transporter (ABCG2): neither [^3H]PK 11195 nor [^3H]PBR8 was a substrate

COc1ccccc1CN(C(C)=O)c1cnccc1Oc1ccccc1 [PBR28]
Ki (TSPO [1]; binders): 6.1 ± 6.4 nM | Ki (TSPO [1]; non-binders): 67 nM and 67.4 nM | Ki (TSPO [2]): 0.94 nM

CC(=O)N(Cc1ccccc1O[11CH3])c1cnccc1Oc1ccccc1 [[^11C]PBR28]
Uptake lower in non-binders than in binders ([3]; all five organs with high densities of TSPO (lung, heart, brain, kidney, spleen)): 50% to 75% | Organ uptake (area under time-activity curve) ([3]; brain, binders (n = 5)): 27.3 ± 3.4 SUV • min | Organ uptake (area under time-activity curve) ([3]; brain, non-binders (n = 5)): 13.8 ± 1.3 SUV • min | Organ uptake (area under time-activity curve) ([3]; heart, binders (n = 5)): 72.3 ± 10.3 SUV • min | Organ uptake (area under time-activity curve) ([3]; heart, non-binders (n = 5)): 29.7 ± 4.7 SUV • min | Organ uptake (area under time-activity curve) ([3]; kidney, binders (n = 5)): 109.3 ± 12.9 SUV • min | Organ uptake (area under time-activity curve) ([3]; kidney, non-binders (n = 5)): 33.4 ± 15.5 SUV • min | Organ uptake (area under time-activity curve) ([3]; lung, binders (n = 5)): 44.9 ± 6.5 SUV • min | Organ uptake (area under time-activity curve) ([3]; lung, non-binders (n = 5)): 13.6 ± 2.0 SUV • min | Organ uptake (area under time-activity curve) ([3]; spleen, binders (n = 5)): 131.6 ± 19.3 SUV • min | Organ uptake (area under time-activity curve) ([3]; spleen, non-binders (n = 5)): 34.1 ± 11.0 SUV • min | Decrease of area under the curve by pharmacological blockade (TSPO [4]; brain): 42% | Decrease of area under the curve by pharmacological blockade (TSPO [4]; kidney): 50% | Decrease of area under the curve by pharmacological blockade (TSPO [4]; lung): 70% | Share of uptake in monkey brain that is specific (TSPO [5]; ref Imaizumi et al., 2008): More than 90%

CC[C@@H](C)N([11CH3])C(=O)c1cc2ccccc2c(-c2ccccc2Cl)n1 [[^11C]-(R)-PK 11195]
Organ uptake (area under time-activity curve) ([3]; brain, binders (n = 5)): 18.8 ± 1.0 SUV • min | Organ uptake (area under time-activity curve) ([3]; brain, non-binders (n = 5)): 17.5 ± 2.0 SUV • min | Organ uptake (area under time-activity curve) ([3]; heart, binders (n = 5)): 59.8 ± 4.9 SUV • min | Organ uptake (area under time-activity curve) ([3]; heart, non-binders (n = 5)): 48.8 ± 2.8 SUV • min | Organ uptake (area under time-activity curve) ([3]; kidney, binders (n = 5)): 63.8 ± 3.2 SUV • min | Organ uptake (area under time-activity curve) ([3]; kidney, non-binders (n = 5)): 60.7 ± 12.3 SUV • min | Organ uptake (area under time-activity curve) ([3]; lung, binders (n = 5)): 25.6 ± 3.7 SUV • min | Organ uptake (area under time-activity curve) ([3]; lung, non-binders (n = 5)): 18.7 ± 2.5 SUV • min | Organ uptake (area under time-activity curve) ([3]; spleen, binders (n = 5)): 65.6 ± 9.3 SUV • min | Organ uptake (area under time-activity curve) ([3]; spleen, non-binders (n = 5)): 53.4 ± 11.4 SUV • min | Decrease of area under the curve by pre-blockade (TSPO [6]; brain): 14% | Area under the time-activity curve (TSPO [6]; brain, 5 to 20 min, baseline): 28.2 SUV • min | Area under the time-activity curve (TSPO [6]; brain, 5 to 20 min, pre-blocked with PBR28 5 mg/kg i.v.): 29.1 SUV • min | Time at which uptake declined to 50% of peak (TSPO [6]; brain): 30 min | Area under the time-activity curve (TSPO [6]; heart, 5 to 20 min, baseline): 75.1 SUV • min | Area under the time-activity curve (TSPO [6]; heart, 5 to 20 min, pre-blocked with PBR28 5 mg/kg i.v.): 33.6 SUV • min | Decrease of area under the curve by pre-blockade (TSPO [6]; kidney): 30% | Area under the time-activity curve (TSPO [6]; kidney, 5 to 20 min, baseline): 166.3 SUV • min | Area under the time-activity curve (TSPO [6]; kidney, 5 to 20 min, pre-blocked with PBR28 5 mg/kg i.v.): 60.5 SUV • min | Decrease of area under the curve by pre-blockade (TSPO [6]; lung): 31% | Area under the time-activity curve (TSPO [6]; lung, 5 to 20 min, baseline): 29.6 SUV • min | Area under the time-activity curve (TSPO [6]; lung, 5 to 20 min, pre-blocked with PBR28 5 mg/kg i.v.): 18.3 SUV • min | Time at which uptake declined to 50% of peak (TSPO [6]; other organs): ≤ 5 min | Area under the time-activity curve lower in pre-blocked than in baseline scans (TSPO [6]; peripheral organs (heart, lung, spleen, kidney), 5 to 20 min): 38 – 76% | Area under the time-activity curve (TSPO [6]; spleen, 5 to 20 min, baseline): 87.1 SUV • min | Area under the time-activity curve (TSPO [6]; spleen, 5 to 20 min, pre-blocked with PBR28 5 mg/kg i.v.): 20.6 SUV • min | Peak uptake of radioactivity in brain (TSPO [7]; after blockade with PBR28 5 mg/kg i.v.): 3.43 SUV | Peak uptake of radioactivity in brain (TSPO [7]; baseline): 1.64 SUV | Share of uptake in monkey brain that is specific (displaceable) (TSPO [5]; without correction for peripheral clearance, ref Petit-Taboue et al., 1991): about 50%

COc1ccccc1CN(C(C)=O)c1cnccc1Oc1ccccc1 [[^3H]PBR28] [listing 1 of 2 here]
Specific binding, fold lower in non-binders than in binders (TSPO [1]; eight non-binders vs ten binders, single radioligand concentration): 36 fold | Affinity for TSPO, fold lower in non-binders than in binders (TSPO [1]; leukocyte membranes): more than ten-fold lower affinity | Bmax (TSPO [1]; [8]): 16.9 ± 8.0 pmol / mg protein | Kd (TSPO [1]; [8]): 1.8 ± 0.6 nM | Specific Binding (TSPO [1]; binders): 7.2 ± 2.2 pmol / mg protein

COc1ccccc1CN(C(C)=O)c1cnccc1Oc1ccccc1 [[^3H]PBR28] [listing 2 of 2 here]
Substrate for transporter (ABCB1 (P-glycoprotein)): neither [^3H]PK 11195 nor [^3H]PBR8 was a substrate | Substrate for transporter (ABCC1): neither [^3H]PK 11195 nor [^3H]PBR8 was a substrate | Substrate for transporter (ABCG2): neither [^3H]PK 11195 nor [^3H]PBR8 was a substrate
